Source: PubChem (Johns Hopkins Ion Channel Center)
TRPC4 inh – inhibitors of mouse TRPC4 channel | B-score at 10 µM | hit rate 0.39% among 300,000 | Q9QUQ5 | HEK293 TRPC4beta/mu-opioid, DAMGO-evoked Fluo4 calcium flux; active compounds read low;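 active = B-score over 3 SD under the library average, no early fluorescence shift, positive overall ratio signal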
Target sequence (Q9QUQ5 whole entry, looked up): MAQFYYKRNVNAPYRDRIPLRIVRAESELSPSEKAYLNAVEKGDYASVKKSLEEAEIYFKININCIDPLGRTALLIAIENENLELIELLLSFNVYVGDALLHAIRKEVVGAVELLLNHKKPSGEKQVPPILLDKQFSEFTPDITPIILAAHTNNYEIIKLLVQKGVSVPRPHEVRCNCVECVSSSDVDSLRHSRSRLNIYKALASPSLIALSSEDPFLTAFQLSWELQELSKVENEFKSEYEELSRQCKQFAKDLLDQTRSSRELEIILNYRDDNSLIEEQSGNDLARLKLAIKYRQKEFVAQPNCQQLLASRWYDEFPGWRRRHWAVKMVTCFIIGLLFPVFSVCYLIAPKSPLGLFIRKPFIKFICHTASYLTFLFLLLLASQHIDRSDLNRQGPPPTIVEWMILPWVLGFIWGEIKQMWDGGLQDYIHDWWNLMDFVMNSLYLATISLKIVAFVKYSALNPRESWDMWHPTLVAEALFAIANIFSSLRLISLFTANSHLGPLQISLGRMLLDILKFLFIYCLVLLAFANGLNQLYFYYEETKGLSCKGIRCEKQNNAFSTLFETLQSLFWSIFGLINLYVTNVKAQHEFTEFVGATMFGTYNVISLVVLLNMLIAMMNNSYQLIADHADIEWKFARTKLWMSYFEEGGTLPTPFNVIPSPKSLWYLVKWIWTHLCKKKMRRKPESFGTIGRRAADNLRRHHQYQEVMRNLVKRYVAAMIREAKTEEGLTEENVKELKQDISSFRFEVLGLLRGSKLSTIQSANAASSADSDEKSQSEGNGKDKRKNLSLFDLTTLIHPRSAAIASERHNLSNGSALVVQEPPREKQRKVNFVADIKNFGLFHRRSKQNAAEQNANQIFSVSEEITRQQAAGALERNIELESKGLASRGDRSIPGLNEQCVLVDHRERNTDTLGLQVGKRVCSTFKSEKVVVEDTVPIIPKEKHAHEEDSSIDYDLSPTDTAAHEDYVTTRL
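Assay system: TRPC4beta/mu-opioid receptor HEK293 cell line; compound dosing: single concentration per test compound; detection: Fluo4 Ca2+ flux fluorescence; evaluation: per-well B score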
TRPC6 inh – mouse TRPC6 channel inhibition. Q61143. HEK293-TRPC6, membrane potential dye, ACh-evoked depolarization; active compounds read low. B-score at 10 µM. hit rate 1.1% among 310,000. AID 2553;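 active = B-score under library mean minus 3 SD, initial fluorescence not abnormally high, positive integrated signal ratio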;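 note: B-score derived from integrated fluorescence ratio over the kinetic read; more negative B-score means stronger inhibition of depolarization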
TRPC4 PAM – TRPC4 (mouse) allosteric potentiation; hit rate 0.42% among 310,000; HEK293 TRPC4beta/mu-opioid, DAMGO EC20, Fluo-4 Ca2+ flux; active compounds read high; B-score at 10 µM;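 active = B-score of calcium response area above 5 SD of library B-scores, with initial fluorescence ratio within 5 SD of library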
TRPC6 activator – activators of mouse TRPC6 channel | hit rate 0.13% among 310,000 | B-score at 10 µM | Q61143 | AID 2550 | HEK293-TRPC6 membrane potential dye fluorescence; active compounds read high;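 active = B-score of the integrated fluorescence ratio above library mean plus 3 SD, and starting fluorescence ratio within library mean plus 5 SD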;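 note: higher score means more depolarization so channel activation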
TRPC4 agonist – opens the mouse TRPC4 cation channel; Q9QUQ5; HEK293 TRPC4beta/mu-opioid, Fluo4 calcium fluorescence; active compounds read high; B-score at 10 µM; hit rate 0.49% among 310,000; AID 2237;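 active = B-score above 5 SD of library B-scores, and initial fluorescence ratio not above library mean plus 5 SD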;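 note: positive B-score marks a calcium rise read as TRPC4 activation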
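System: HEK293 cells stably co-expressing mouse TRPC4beta and mu-opioid receptor; Schedule: Fluo4 dye loading 45 min at room temperature, 110 s recording; Detection: Fluo4 fluorescence, kinetic; Evaluation: B-scored integrated calcium fluorescence ratio; Controls: buffer (low) and maximal DAMGO (high).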
A number is an active result; . = inactive; / = no result shown. Shown are actives, neighbours in structure and some others; about 2.3% of the full set was active somewhere.

SMILES	TRPC4 inh	TRPC6 inh	TRPC4 PAM	TRPC6 activator	TRPC4 agonist
C=CCn1c(=N)c(C(=O)NCCCOC)cc2c(=O)n3ccccc3nc21	.	.	.	.	.
CCc1nc2ccccc2n1Cc1ccccc1OC	-5	.	.	.	.
CCN1C(=O)/C(=C/C2=Cc3ccccc3OC2C)SC1=S (stereo unspecified)	.	.	.	.	.
CC1(C)CC(=O)c2c(O)cc(O)cc2O1	.	.	.	.	.
O=C(Nc1ccncc1)c1ccc(Cl)c(S(=O)(=O)N2CCc3ccccc32)c1	.	.	.	.	95
Cc1cccn2c(=O)c3cc(C(=O)NC4CCCCC4)c(=N)n(Cc4ccc(F)cc4)c3nc12	.	.	.	.	.
CCOC(=O)C1(CCOc2ccccc2)CCN(Cc2cccc(-n3cccn3)c2)CC1	.	.	.	.	98
COc1ccccc1N1CCN(C2CCCN(Cc3ccccc3OCCO)C2)CC1 (stereo unspecified)	.	.	12	.	.
OCC1(CCCc2ccccc2)CCN(Cc2ccc(F)cc2)CC1	.	.	.	.	.
O=C(CCl)N(CCc1ccccc1)CCc1ccccc1	.	.	.	.	.
O=C1CC2(CCN(S(=O)(=O)c3ccccc3F)CC2)Oc2ccccc21	.	.	30	.	.
CCN1CCN(c2ccc(S(=O)(=O)N3CCCCC3)cc2NC(=O)CC(C)c2ccccc2)CC1 (stereo unspecified)	.	.	.	.	118
COc1ccc(C(=O)OCCc2sc[n+](CC(=O)c3ccccc3)c2C)cc1	.	-5.3	.	.	.
COc1ccc(C(=O)NCc2nnc(SCC(=O)NCc3ccco3)o2)cc1	.	.	.	.	.
CC#CC(=O)NC1CCCN(C2Cc3ccccc3C2)C1 (stereo unspecified)	.	.	.	.	.
COC(=O)Nc1cc(C)nc2ccccc12	.	.	.	.	.
O=C(Cc1ccccc1F)NC1CCCc2ccccc21 (stereo unspecified)	.	.	.	.	.
Cc1ccc(C)c(-n2cc(CNCCCn3cccn3)c(-c3ccccc3)n2)c1	.	.	.	.	205
O=C(CSc1nc(-c2ccccc2)c(-c2ccccc2)o1)NCCCO	.	.	.	.	.
CCN(CC)CCCNC(=O)c1cc2c(-c3cccc(OC)c3)nn(C)c2s1	.	.	13	.	79
O=C(CCNS(=O)(=O)c1ccc(Cl)cc1)Nc1ccncc1	.	.	.	.	.
COc1cc2ccccc2cc1C(=O)NCC(c1cccs1)N(C)C (stereo unspecified)	.	.	.	.	179
C=CCNC(=O)c1onc(CS(=O)(=O)c2cc(C)cc(C)c2)c1C(=O)NCC=C	.	.	.	.	.
Cc1ccc(CNC(=O)CSc2nc(=O)n3ccccc3n2)cc1	-6	.	.	.	.
O=C(CN1CCc2cc3c(cc2C1)OCCCO3)Nc1cccc(Br)c1	.	.	.	.	.
SMILES	TRPC4 inh	TRPC6 inh	TRPC4 PAM	TRPC6 activator	TRPC4 agonist
c1ccc(CNCCC(Cc2ccccc2)c2ccco2)cc1 (stereo unspecified)	.	.	.	.	.
O=C(Nc1cccc(Cl)c1)NC1CCN(C2CCCCC2)C1 (stereo unspecified)	.	.	.	.	46
COc1ccc(C(=O)NCCc2nnc3ccc(SCC(=O)Nc4ccccc4)nn23)cc1	.	.	.	.	.
CCOC(=O)C1(CCOc2ccccc2)CCN(Cc2cccc3c2OCO3)CC1	-7	.	.	.	.
COC(=O)c1ccc(N2CCN(C)CC2)c(NC(=O)COc2cccc(C)c2)c1	.	.	.	.	63
O=S(=O)(c1cccs1)N1CCN(c2ccnc3cc(Cl)ccc23)CC1	.	.	11	.	.
CCOC(=O)C1(CCOC)CCN(C(C)CCc2ccc(OC)cc2)CC1 (stereo unspecified)	-7	.	.	.	.
CCCCn1c(SCC(=O)N2c3ccccc3Sc3ccccc32)nc2c1c(=O)n(C)c(=O)n2C	.	.	117	.	.
CN1CCN(c2ccc(NC(=O)COc3ccccc3)cc2Cl)CC1	.	.	.	.	.
O=C(NCC1COCCO1)c1ccc2nc(Cc3cccc(Cl)c3)oc2c1 (stereo unspecified)	.	.	.	.	.
COCCn1c(SCc2cccc([N+](=O)[O-])c2)nc2ccccc2c1=O	-6	.	.	.	.
O=c1ccc(-c2ccc(S(=O)(=O)NCC3CCN(Cc4cccc(F)c4)CC3)s2)n[nH]1	.	.	10	.	.
COCCn1c(SCC(=O)c2ccccc2)nc2ccccc2c1=O	-7	.	.	.	.
Clc1ccc(SCCCCn2ccnc2)cc1	.	.	.	.	75
CC(=O)N1CCN(c2ccnc3cc(Cl)ccc23)CC1	.	.	.	.	.
CCOC(=O)c1[nH]ncc1CN1CCCC(C(=O)c2cccc3ccccc23)C1 (stereo unspecified)	.	.	.	.	.
Cc1cccc(Cl)c1OCCCCn1ccnc1	/	.	.	.	77
O=C(c1ccccc1)c1ccc(OCC(O)CNC2CCCc3ccccc32)cc1 (stereo unspecified)	.	.	.	.	.
CCC1CCCCN1CCCNC(=O)c1ccc(CS(=O)(=O)c2ccccc2OC)o1 (stereo unspecified)	.	.	.	.	.
Cc1cccn2c(=O)c3cc(C(=O)NCC4CCCO4)c(=N)n(C4CCCCC4)c3nc12 (stereo unspecified)	.	.	.	.	.
Cc1sc2ncnc(NCC(c3ccco3)N3CCCC3)c2c1C (stereo unspecified)	.	.	.	.	163
COc1ccc(C2CC2/C(=N/O)c2ccccc2)cc1 (stereo unspecified)	-8	.	.	.	.
Cc1cc(O)cc(O)c1C(=O)Cc1ccccc1	.	.	.	.	.
CCCCN(C)CCNC(=O)c1cc2c(-c3cccc(OC)c3)nn(C)c2s1	.	.	25	.	.
CCOC(=O)c1sc(=S)n(-c2ccccc2)c1SC	.	.	.	.	.
SMILES	TRPC4 inh	TRPC6 inh	TRPC4 PAM	TRPC6 activator	TRPC4 agonist
COc1ccc(/C=C2\SC(=S)N(N3C(=O)CCC3=O)C2=O)cc1O	.	.	144	.	.
Cc1n[nH]c(C)c1CCCCOc1ccccc1F	-6	.	.	.	.
COc1ccc(Cl)cc1S(=O)(=O)N1CCC(C(=O)NC2CC2)CC1	.	.	.	.	.
CC(C)=CC1C(C(=O)Nc2ccc(S(=O)(=O)N3CCOCC3)cc2)C1(C)C (stereo unspecified)	.	.	.	.	.
CCN1CCN(c2ccc(S(=O)(=O)N3CCCCC3)cc2NC(=O)C(C)Oc2ccc(F)cc2)CC1 (stereo unspecified)	.	.	.	.	96
CCOC(=O)c1cc(C)sc1NC(=O)CSC1=NCCS1	.	.	.	.	.
CN1CCN(c2ccc(NC(=O)c3ccc(Br)o3)cc2)CC1	-7	.	.	.	.
COc1ccc(/C=C2\SC(=O)N(CC(=O)Nc3ccc(F)cc3)C2=O)cc1O	.	.	11	.	.
